Measurements taken from PubChem BioAssay.
Inconclusive results are not listed.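 Rule for the calls, unless noted: active = viability increase at or above a cutoff of the median across tested compounds plus 3 SD (cut at about 8.5% in these data, passing the limit was not always enough); inconclusive = some gains above the cutoff, reason not given; inactive = the rest.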

What was measured:
[1] = OD615 S. cerevisiae growth inhibition, permissive medium, pilot counter-assay, permissive growth control for S. cerevisiae lifespan shortening project (AID 705;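 active = growth inhibition above 25% in both replicates, a cutoff set 3 SD above the mean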); details: OD615, 24 h, at 10 µM, active compounds read high
In short: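 System – S. cerevisiae with engineered DeaD lifespan system · Buffer or medium – SC raffinose/galactose permissive medium · Schedule – cells pre-grown 4 h, then 24 h compound exposure, 30 °C humidified · Technique – culture turbidity as optical density at 615 nm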

[2] = Restrictive medium S. cerevisiae growth inhibition, OD615, pilot screen of yeast lifespan reduction project, restrictive growth control (AID 706;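 active = growth inhibition above a set limit, 3 SD over mean compound inhibition, in both replicates, cut at about 43% in these data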;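 note: modified DeaD lifespan yeast strain shifted to restrictive glucose medium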); details: OD615, 48 h, at 10 µM, active compounds read high
In short: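 Material: engineered S. cerevisiae DeaD strain / Medium: glucose-based CSMM-D restrictive medium / Compound: single dose of 10 µM compound final, 0.25% DMSO / Timing: 4 h pre-incubation, 48 h exposure at 30 °C / Technique: OD615 absorbance reading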

[3] = viability gain of MRP-1-high H69AR cells under doxorubicin, pilot screen, MRP-1 activator project, CellTiter-Glo, duplicate (AID 807); details: H69AR viability with doxorubicin, CellTiter-Glo luminescence; at 10 µM; active compounds read high;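 note: compound pretreatment 18-22 h then 72 h combined with doxorubicin; 0% = doxorubicin alone and 100% = vehicle without doxorubicin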
[4] = growth suppression of beta-catenin knockout HCT116, pilot screen, human colon tumor cells (AID 823;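 active = cell viability at or below a set limit in both duplicate runs, the limit being the all-compound median minus 4 SD, cut at about 23% in these data, passing the limit was not always enough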;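 note: 0% = wells killed by 20 µM Hyamine and 100% = untreated DMSO cell wells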); details: CellTiter-Glo, 60 h, at 10 µM, active compounds read low
[5] = growth suppression of PTEN-deleted HCT116, pilot screen, cell-based, HCT116 clonal line, CellTiter-Glo (AID 824;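 active = viability at or below 27.92% in each of two runs, the all-compound median minus 4 SD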;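 note: 0% = 20 µM Hyamine control and 100% = vehicle cell control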); details: 60 h, at 10 µM, active compounds read low
[6] = inhibitors of the yeast RAM network, pilot screen, dse1pr::URA3 reporter, 5-FOA selection (AID 869;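 active = inhibition over a set limit, the all-compound mean plus 3 SD, in both replicate runs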;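 note: 0% = DMSO wells with no growth and 100% = 10 µM 1-NA-PP1 with full growth; RAM network block rescues cells from 5-FOA so hits raise OD615 growth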); details: S. cerevisiae dse1pr::URA3 5-FOA growth, OD615, 2 d; at 10 µM; active compounds read high; strain carries analog-sensitive mutant Cbk1 kinase
[7] = RAM signaling pathway blockade in yeast – S. cerevisiae, Pdr1DBD-CYC8 efflux-inhibited sensitized strain, primary screen (AID 1298;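 active = RAM network inhibition above 8.4% in each of two replicates, 3 SD over the compound average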;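 note: 0% = DMSO untreated cells without growth and 100% = 10 µM 1-NA-PP1 full growth; higher means more yeast growth rescued from 5-FOA killing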); details: S. cerevisiae cbk1-as DSE1-URA3 strain, 5-FOA growth OD615, 2 d; at 50 µM; active compounds read high

O=C(CN1c2cccc3cccc(c23)S1(=O)=O)NCc1ccc2c(c1)OCO2
inactive: growth inhibition [1] -1.29% | growth inhibition [2] -6.94% | viability increase [3] -3.03% | viability [4] 89.2% | viability [5] 82.6% | inhibition [6] 1.05% | RAM network inhibition [7] 5.12%

Cn1c(C(=O)Nc2ccc3c(c2)OCCO3)cc2c(=O)n(C)c3ccccc3c21
inactive: growth inhibition [1] -14.2% | growth inhibition [2] -2.83% | viability increase [3] -7.31% | viability [4] 72.5% | viability [5] 64.3% | inhibition [6] 1.94% | RAM network inhibition [7] 4.95%

CN(C)CCNC(=O)c1ccc2c(c1)N(Cc1ccc(F)cc1)CCS2
inactive: growth inhibition [1] -2.46% | growth inhibition [2] 0.095% | viability increase [3] -6.05% | viability [4] 47.8% | viability [5] 55.1% | inhibition [6] 0.835% | RAM network inhibition [7] 0.57%

Cc1ccc(-c2nc(NC(=O)CSc3nnc4scc(-c5ccccc5)n34)ns2)cc1
inactive: growth inhibition [1] 0.135% | growth inhibition [2] 0.99% | viability increase [3] 1.17% | viability [4] 74% | viability [5] 66.8% | inhibition [6] 2.42% | RAM network inhibition [7] 5.6%

CCOC(=O)c1[nH]c2c(c1C)C(=O)CC(c1ccc(N(C)C)cc1)C2 (configuration not stated)
inactive: growth inhibition [1] -3.69% | growth inhibition [2] -0.995% | viability increase [3] -3.6% | viability [4] 77% | viability [5] 71.7% | inhibition [6] 2.3% | RAM network inhibition [7] 1.32%

CC(=O)C1C(c2ccc(OC(F)F)cc2)NC(=O)NC1(O)C(F)(F)F (configuration not stated)
inactive: growth inhibition [1] 3.71% | growth inhibition [2] -6.05% | viability increase [3] 0.74% | viability [4] 107% | viability [5] 97.4% | inhibition [6] 0.31% | RAM network inhibition [7] 5.93%

CCC(=O)NC(c1ccccc1)c1nc2ccccc2[nH]1 (configuration not stated)
inactive: growth inhibition [1] -12.9% | growth inhibition [2] -14.2% | viability increase [3] -0.96% | viability [4] 100% | viability [5] 97.4% | inhibition [6] 1.48% | RAM network inhibition [7] 0.62%

COc1ccc(N2CCN(Cc3nc4c(c(=O)[nH]c(=O)n4C)n3Cc3cccc(Cl)c3)CC2)cc1
inactive: growth inhibition [1] -9.21% | growth inhibition [2] -12.3% | viability increase [3] -3.93% | viability [4] 91.6% | viability [5] 77% | inhibition [6] 1.39% | RAM network inhibition [7] 1.83%

CNC(=O)C1CC(=O)N(c2ccc(C)cc2)C1 (configuration not stated)
inactive: growth inhibition [1] -11.6% | growth inhibition [2] -11.4% | viability increase [3] 0.85% | viability [4] 98.5% | viability [5] 102% | inhibition [6] 0.395% | RAM network inhibition [7] 2.24%

COc1ccccc1CNC(=O)c1nnc(Cc2ccc(Cl)cc2)o1
inactive: growth inhibition [1] -9.86% | growth inhibition [2] 15.4% | viability increase [3] 2.29% | viability [4] 103% | viability [5] 99.8% | inhibition [6] 1.81% | RAM network inhibition [7] 1.15%

Cn1nnnc1SCc1ccc(F)cc1
inactive: growth inhibition [1] -3.69% | growth inhibition [2] -4.48% | viability increase [3] -0.09% | viability [4] 98.1% | viability [5] 108% | inhibition [6] 1.25% | RAM network inhibition [7] 2.61%

CC1CCC(n2c(=S)[nH]c3ccccc3c2=O)CC1 (configuration not stated)
inactive: growth inhibition [1] 13% | growth inhibition [2] 23% | viability increase [3] -4.34% | viability [4] 81.5% | viability [5] 75.4% | inhibition [6] 0.285% | RAM network inhibition [7] 5.25%

COc1cc(OC)nc(NC(=O)C(C)C)n1
inactive: growth inhibition [1] -1.12% | growth inhibition [2] 6.71% | viability increase [3] -0.57% | viability [4] 104% | viability [5] 97.3% | inhibition [6] 1.01% | RAM network inhibition [7] 4.06%

Cc1cc2oc(C(=O)Nc3cccnc3)c(C)c2cc1C
inactive: growth inhibition [1] 7.22% | growth inhibition [2] 6.46% | viability increase [3] -1.32% | viability [4] 90.1% | viability [5] 87% | inhibition [6] 0.52% | RAM network inhibition [7] 1.77%

[O-]/[N+](=C\c1ccncc1)c1ccc(Br)cc1
inactive: growth inhibition [1] -15% | growth inhibition [2] -19.9% | viability increase [3] -4.14% | viability [4] 83.7% | viability [5] 87.9% | inhibition [6] 2.81% | RAM network inhibition [7] 6.02%

COCCOC(=O)C1=C(C)NC2=C(C(=O)CCC2)C1c1ccc(N(C)C)cc1 (configuration not stated)
inactive: growth inhibition [1] -4.38% | growth inhibition [2] -19.9% | viability increase [3] -1.53% | viability [4] 98.6% | viability [5] 93.4% | inhibition [6] 0.975% | RAM network inhibition [7] 4.47%

CCOC1OC2C(CO)OC(n3cnc4c(N)ncnc43)C2O1 (configuration not stated)
inactive: growth inhibition [1] 6.12% | growth inhibition [2] 10.6% | viability increase [3] 0.13% | viability [4] 95.1% | viability [5] 96.6% | inhibition [6] 1.5% | RAM network inhibition [7] 1.28%

CCOc1cccc2sc(NC(=O)c3ccc(Br)s3)nc12
inactive: growth inhibition [1] -25.6% | growth inhibition [2] -9.82% | viability increase [3] -3.55% | viability [4] 65.4% | viability [5] 58% | inhibition [6] 2.42% | RAM network inhibition [7] 4.63%

Cc1cccc(-n2ccnc2SCC(=O)Nc2nnc(C)s2)c1
inactive: growth inhibition [1] -5.12% | growth inhibition [2] 20.3% | viability increase [3] -4.56% | viability [4] 76.9% | viability [5] 72.8% | inhibition [6] 1.13% | RAM network inhibition [7] 6.22%

CCN1c2ccccc2NC2C1C(C(C)=O)C(=O)N2c1ccc(Cl)cc1 (configuration not stated)
inactive: growth inhibition [1] -2.96% | growth inhibition [2] -9.21% | viability increase [3] -5.03% | viability [4] 84.3% | viability [5] 72.2% | inhibition [6] 1.32% | RAM network inhibition [7] 5.6%

CCOc1ccc(NC(=O)N(C2CCCCC2)C2CCN(C(C)=O)CC2)cc1
inactive: growth inhibition [1] -8.37% | growth inhibition [2] 6.87% | viability increase [3] -0.8% | viability [4] 102% | viability [5] 100% | inhibition [6] 0.795% | RAM network inhibition [7] 3.05%

CNC(=O)c1c(NC(=O)c2ccc(S(=O)(=O)N3CCOCC3)cc2)sc2c1CCC2
inactive: growth inhibition [1] -0.09% | growth inhibition [2] -0.055% | viability increase [3] -0.97% | viability [4] 95.9% | viability [5] 91.8% | inhibition [6] 0.78% | RAM network inhibition [7] 4.58%

CCCCn1c(=O)n(CC(=O)Nc2ccc(C)c(Cl)c2)c(=O)c2c1ncn2Cc1ccco1
inactive: growth inhibition [1] -2.46% | growth inhibition [2] -24.8% | viability increase [3] 0.99% | viability [4] 72.2% | viability [5] 72.3% | inhibition [6] 2.23% | RAM network inhibition [7] 1.61%

CCOC(=O)C1CCN(C(=O)COc2cc(C)c(Br)c(C)c2)CC1
inactive: growth inhibition [1] -2.41% | growth inhibition [2] -16.5% | viability increase [3] -3.43% | viability [4] 94.4% | viability [5] 85.3% | inhibition [6] 1.47% | RAM network inhibition [7] 1.59%

COCCCN1Cc2cccc(C(=O)O)c2C1=O
inactive: growth inhibition [1] 1.16% | growth inhibition [2] 4.03% | viability increase [3] -2.13% | viability [4] 103% | viability [5] 102% | inhibition [6] 0.525% | RAM network inhibition [7] 7.02%

Cc1cc(Nc2c(C)cccc2C)n2nc(C)nc2n1
inactive: growth inhibition [1] -4.35% | growth inhibition [2] 7.11% | viability increase [3] -0.85% | viability [4] 104% | viability [5] 111% | inhibition [6] 2.33% | RAM network inhibition [7] 0.16%

CCOC(=O)N1CCC(NC(=O)Cn2cc3c(n2)CCCC3)CC1
inactive: growth inhibition [1] -1.57% | growth inhibition [2] -0.65% | viability increase [3] -3.35% | viability [4] 107% | viability [5] 92.5% | inhibition [6] 2.6% | RAM network inhibition [7] 2.81%

CCCC(=O)C1=C(SCC)CC(C)(C)C(C(=O)OC)C1=O (configuration not stated)
inactive: growth inhibition [1] -14.4% | growth inhibition [2] -21.5% | viability increase [3] -2.57% | viability [4] 86.5% | viability [5] 91.8% | inhibition [6] -0.035% | RAM network inhibition [7] 3.4%

COC(=O)CSC1=C(C#N)C(c2cccc(OC)c2)CC(=O)N1 (configuration not stated)
inactive: growth inhibition [1] -12.2% | growth inhibition [2] -5.83% | viability increase [3] -3.93% | viability [4] 89.1% | viability [5] 90.3% | inhibition [6] 0.41% | RAM network inhibition [7] -1.62%

O=C(Nc1ccccc1C(=O)NCc1ccco1)c1ccccc1
inactive: growth inhibition [1] -21.8% | growth inhibition [2] -6.89% | viability increase [3] -3.16% | viability [4] 100% | viability [5] 90.5% | inhibition [6] 1.55% | RAM network inhibition [7] 8.28%

CCCOc1ccc(N2CC(C(=O)Nc3ccccc3OC)CC2=O)cc1 (configuration not stated)
inactive: growth inhibition [1] -15.6% | growth inhibition [2] -6.16% | viability increase [3] 0.54% | viability [4] 105% | viability [5] 93.7% | inhibition [6] 0.11% | RAM network inhibition [7] 2.24%

C=CCSc1nnc2c(n1)[nH]c1c(C)cccc12
inactive: growth inhibition [1] -27.3% | growth inhibition [2] 3.13% | viability increase [3] -5.97% | viability [4] 64.6% | viability [5] 65.6% | inhibition [6] 1.71% | RAM network inhibition [7] 5.38%

Cc1nc2sc(C(c3cccs3)N3CCN(C(=O)c4ccco4)CC3)c(O)n2n1 (configuration not stated)
inactive: growth inhibition [1] -1.15% | growth inhibition [2] -6.47% | viability increase [3] -3.62% | viability [4] 102% | viability [5] 100% | inhibition [6] 0.74% | RAM network inhibition [7] -1.05%

O=S(=O)(c1ccc(Oc2ccc(S(=O)(=O)N3CCOCC3)cc2)cc1)N1CCOCC1
inactive: growth inhibition [1] -21.5% | growth inhibition [2] -21.2% | viability increase [3] -1.32% | viability [4] 82.7% | viability [5] 87.6% | inhibition [6] 4.01% | RAM network inhibition [7] 4.04%

CCOC(=O)c1ccccc1NC(=O)CN(c1ccccc1OCC)S(C)(=O)=O
inactive: growth inhibition [1] 2.85% | growth inhibition [2] 1.95% | viability increase [3] -1.57% | viability [4] 96.4% | viability [5] 98% | inhibition [6] 1.1% | RAM network inhibition [7] 2.46%

O=C(Cc1cc(=O)[nH]c(=O)[nH]1)NCCN1CCOCC1
inactive: growth inhibition [1] 4.2% | growth inhibition [2] 10.4% | viability increase [3] 1.08% | viability [4] 102% | viability [5] 98.6% | inhibition [6] 0.35% | RAM network inhibition [7] 5.04%
